High-throughput results deposited in PubChem BioAssay by Sanford-Burnham Center for Chemical Genomics.
Shown are actives, neighbours in structure and some others; about 1.5% of the full set was active somewhere.
EBI2 antag = blocks human EBI2 receptor beta-arrestin signaling; P32249; EBI2 beta-arrestin recruitment, luminescence, 7a,25-OHC stimulated; inhibition, % at 5 µM; hit rate 0.81% among 360,000; AID 651636; in the data active = inhibition above about 38%;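 note: enzyme fragment complementation signal reports receptor beta-arrestin coupling in cells; 0% = agonist plus DMSO wells and 100% = wells without agonist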
APJ agonist = activates the human apelin receptor APJ; P35414; CHO-K1 APJ PathHunter beta-arrestin, luminescence; 0% DMSO wells, 100% apelin; activation, % at 20 µM; hit rate 0.11% among 330,000; AID 2520;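 active = activation more than six SD over the plate average, tested at 20 µM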;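 note: 0% = DMSO alone and 100% = apelin-13 at 10 nM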
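Assay system: CHO-K1 APJ beta-arrestin complementation cell line / Compound: single test compound dose, 20 µM final, 1% DMSO / Times: overnight seeding, 90 min compound at 25 °C, 1 h detection / Technique: beta-gal luminescence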
CXCR6 block = inhibitors of human CXCR6 receptor. O00574. CHO-K1 PathHunter CXCR6 beta-arrestin, luminescence. inhibition, % at 20 µM. hit rate 0.36% among 360,000; in the data active = inhibition above about 34%, passing the limit was not always enough;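 note: antagonist mode with CXCL16 agonist at 10 nM final; 0% = 10 nM CXCL16 with DMSO and 100% = unstimulated wells without agonist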
Target sequence (O00574 whole entry, looked up): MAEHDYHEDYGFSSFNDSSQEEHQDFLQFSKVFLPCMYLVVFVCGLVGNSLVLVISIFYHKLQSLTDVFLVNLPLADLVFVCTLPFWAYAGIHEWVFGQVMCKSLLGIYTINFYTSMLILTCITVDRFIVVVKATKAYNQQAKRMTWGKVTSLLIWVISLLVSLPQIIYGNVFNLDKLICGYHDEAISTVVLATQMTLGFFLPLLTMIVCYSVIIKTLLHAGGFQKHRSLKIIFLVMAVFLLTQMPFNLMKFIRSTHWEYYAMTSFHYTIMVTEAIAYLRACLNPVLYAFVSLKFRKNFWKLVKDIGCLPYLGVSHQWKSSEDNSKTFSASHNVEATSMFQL
CCR6 antagonist = CCR6 (human) receptor antagonism; inhibition, % at 20 µM; P51684; CHO-K1 CCR6 PathHunter beta-arrestin, luminescence, CCL20-stimulated; hit rate 0.49% among 340,000;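 active = compounds whose inhibition of the agonist-driven luminescence signal at 20 µM reaches about 50%, limit read from the data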;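 note: cells stimulated with CCL20 at 14 nM final; plate controls were DMSO with CCL20 for no effect and DMSO without agonist for full effect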
Target sequence (P51684 whole entry, looked up): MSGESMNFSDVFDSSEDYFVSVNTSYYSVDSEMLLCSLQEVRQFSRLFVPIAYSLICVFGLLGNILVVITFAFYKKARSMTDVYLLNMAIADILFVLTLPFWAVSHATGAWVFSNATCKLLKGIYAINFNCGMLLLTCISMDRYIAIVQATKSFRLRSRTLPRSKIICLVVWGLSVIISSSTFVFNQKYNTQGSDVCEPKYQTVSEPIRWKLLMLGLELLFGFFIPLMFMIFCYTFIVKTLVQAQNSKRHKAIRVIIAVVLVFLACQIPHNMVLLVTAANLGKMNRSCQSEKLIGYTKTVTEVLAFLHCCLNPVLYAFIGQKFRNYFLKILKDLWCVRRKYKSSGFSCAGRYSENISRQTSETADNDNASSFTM
APJ antagonist = APJ receptor antagonism. P35414. CHO-K1 APJ beta-arrestin complementation, luminescence. inhibition, % at 20 µM. hit rate 0.32% among 330,000;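 active = inhibition above about 40% at 20 µM, limit read from the data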;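 note: cells challenged with 10 nM apelin-13 agonist together with compound; plate controls were apelin-13 plus DMSO wells for no effect and DMSO wells lacking apelin-13 for full effect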
APJ antag conf = confirmation of human APJ apelin receptor antagonists | shares compounds with APJ antagonist | APJ beta-arrestin recruitment, luminescence, antagonist mode | inhibition, % at 20 µM | hit rate 66% among 950 | AID 2766; in the data active = inhibition above about 50%
CXCR6 antag conf = confirmation of human CXCR6 receptor antagonists; inhibition, % at 20 µM; hit rate 65% among 700; shares compounds with CXCR6 block; CHO-K1 CXCR6 PathHunter beta-arrestin, luminescence; AID 602409;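 active = mean inhibition over four retests above 40%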;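 note: receptor stimulated with 10 nM CXCL16 agonist; beta-galactosidase fragment complementation upon beta-arrestin recruitment to receptor; plate controls were CXCL16 plus DMSO for no effect and DMSO without CXCL16 for full effect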
EBI2 conf = EBI2 (human) antagonism, single concentration confirmation; shares compounds with EBI2 antag; EBI2 beta-arrestin luminescence, 7a,25-OHC antagonism; inhibition, % at 5 µM; hit rate 29% among 2,400; AID 651997;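 active = inhibition of at least 50%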
EBI2 agonist = counter-screen for EBI2 antagonists: EBI2 agonist activity | shares compounds with EBI2 antag | 2,400 tested, under 10 active | activation, % at 5 µM | EBI2-expressing cells, agonist mode, luminescence, 60 min; 0% vehicle, 100% 7α,25-dihydroxycholesterol control;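 active = activation of at least 50%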
bGal cs = counter-screen for EBI2 antagonists: E. coli beta-galactosidase inhibition; shares compounds with EBI2 antag; purified beta-galactosidase, luminescent Galacton Star, 15 min; inhibition, % at 5 µM; hit rate 1% among 2,400; AID 652176;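 active = replicate-average signal at least 3 plate SD below neutral wells, shown as high inhibition, flagging enzyme-inhibiting false positives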;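 note: 0% = DMSO wells with enzyme and 100% = wells lacking enzyme; higher means stronger loss of beta-gal luminescence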
An asterisk follows results filed as active; nt = no result given.

SMILES	EBI2 antag	APJ agonist	CXCR6 block	CCR6 antagonist	APJ antagonist	EBI2 conf	EBI2 agonist	bGal cs	others
CCCNC(=O)c1c(N)n(Cc2ccc3c(c2)OCO3)c2nc3ccccc3nc12	45*	-2	-1	-12	20	36	0	2
CCOS(C)(=O)=O	0	-4	2	-8	1	nt	nt	nt
CN(C)/C=C1/C(=O)NC(=O)N(CCNc2ncc(C(F)(F)F)cc2Cl)C1=O	-16	-2	0	-5	6	nt	nt	nt
CCCCOCCCn1c(N)c(C(=O)OCCOC)c2nc3ccccc3nc21	5	-20	14	1	59*	nt	nt	nt	APJ antag conf=-13
COc1ccc(CCn2c(O)c(C=NCc3cccnc3)c(=O)[nH]c2=O)cc1OC	-6	0	5	13	7	nt	nt	nt
CNc1cc(Cl)c2nonc2c1[N+](=O)[O-]	80*	nt	100*	98*	nt	nt	nt	nt	CXCR6 antag conf=103*
N=c1c[n+](CC23CC4CC(CC(C4)C2)C3)[n-]o1	-4	-1	4	9	-8	nt	nt	nt
COc1ccccc1OCC(=O)N1CCN(Cc2ccc3c(c2)OCO3)CC1	0	0	-1	4	11	nt	nt	nt
CCOC(=O)[C@]12Cc3cc(C)ccc3[C@H]1N(C1CCCCC1)C(=O)c1ccccc12	60*	nt	16	nt	nt	7	2	-11
COc1cc(/C=C/[N+](=O)[O-])ccc1OC(=O)c1cccnc1	-11	4	57*	82*	59*	nt	nt	nt	APJ antag conf=72*;CXCR6 antag conf=63*
COC(=O)C1=C(c2ccccc2OCc2ccccc2)C[C@@H]2CC[C@H]1N2C(=O)NCCOc1ccc(OC)cc1	51*	-4	15	14	2	nt	nt	nt
CCCCCn1c(NC(=O)c2ccco2)c(C(=O)OCC)c2nc3ccccc3nc21	20	-10	-4	38	49*	nt	nt	nt	APJ antag conf=28
O=C(COc1ccc(Cl)cc1)N1CCN(C2CCCC2)CC1	89*	-1	5	3	13	67*	-1	-13
CCCCn1c(=O)c(C(=O)NCc2ccccc2Cl)c(O)c2ccccc21	8	-2	1	15	-7	nt	nt	nt
CCCCCCCCn1sccc1=O	61*	-4	99*	105*	26	nt	nt	nt	CXCR6 antag conf=105*
CCN(CC)c1ccccc1	1	-2	3	2	2	nt	nt	nt
NC(N)=Nc1ccc2[nH]c3c(c2c1)C[C@@]1(O)[C@H]2Cc4ccc(O)c5c4[C@@]1(CCN2CC1CC1)[C@H]3O5	7	6	6	6	0	nt	nt	nt
O=[N+]([O-])c1c(Cl)c(Cl)c(Cl)c(Cl)c1Cl	-19	nt	-17	-11	nt	nt	nt	nt
Cc1c(N=Nc2c(O)[nH]c(=S)[nH]c2=O)c(=O)n(-c2ccccc2)n1C	13	1	52*	44	14	nt	nt	nt	CXCR6 antag conf=52*
COC(=O)C1=C(c2cc3ccccc3s2)C[C@@H]2CC[C@H]1N2C(=O)NCc1ccc(F)cc1	9	2	12	23	-63	nt	nt	nt
Nc1cc(Cl)c2nonc2c1[N+](=O)[O-]	39	nt	46*	46	nt	nt	nt	nt	CXCR6 antag conf=58*
Cc1nn(CCC#N)c2c1P(=S)(N1CCCC1)OC(c1ccc(F)cc1)=N2 (centres undefined)	3	-8	-6	7	10	nt	nt	nt
CN1CCN(C(=O)COc2ccc(Oc3ccccc3)cc2)CC1	-4	-1	5	7	-19	nt	nt	nt
CN(CCc1ccccc1)Cc1c[nH]c2ccccc12	5	-1	12	-5	4	nt	nt	nt
Brc1ccc(C2N3CCCN23)cc1 (centres undefined)	-11	1	2	1	11	nt	nt	nt
SMILES	EBI2 antag	APJ agonist	CXCR6 block	CCR6 antagonist	APJ antagonist	EBI2 conf	EBI2 agonist	bGal cs	others
CCOC(=O)[C@]12Cc3cc(OC)ccc3[C@H]1N(C)C(=O)c1cc(OC)ccc12	9	nt	-4	nt	nt	nt	nt	nt
O=C(COc1ccc(Cl)cc1)N1CCN(Cc2ccc([N+](=O)[O-])cc2)CC1	94*	-6	-15	10	-2	79*	0	5
CC(C)CCn1c(N)c(C(=O)NCc2cccs2)c2nc3ccccc3nc21	16	-13	1	-10	55*	nt	nt	nt	APJ antag conf=-3
CCOc1ccc2nc(N=Nc3c(O)[nH]c(=S)[nH]c3=O)sc2c1	11	-6	29	50*	56*	nt	nt	nt
O=S(=O)(c1ccccc1)N1CC1c1ccccc1 (centres undefined)	-10	-3	4	-2	-20	nt	nt	nt
CNc1ccc2oc(C[C@H]3O[C@@]4(CC[C@H]3C)O[C@H]([C@H](C)C(=O)c3ccc[nH]3)[C@H](C)C[C@H]4C)nc2c1C(=O)O	20	2	75*	55*	65*	nt	nt	nt	APJ antag conf=61*;CXCR6 antag conf=69*
OC1/C(=C/c2ccc(F)cc2)N2CCC1CC2 (centres undefined)	-7	-2	-11	10	-9	nt	nt	nt
COC(=O)C1=C(c2ccc(-c3ccccc3)c(F)c2)C[C@@H]2CC[C@H]1N2C(=O)NCCc1ccccc1	44*	0	2	0	0	20	0	5
C=C1[C@H]2C[C@H]3[C@H]4N5C[C@]6(C)CCC[C@]47[C@H]([C@H]2O)[C@]3(C[C@]5(O)[C@H]67)[C@@H]1O	-4	-4	-6	3	-34	nt	nt	nt
Cc1ccc(/C=C2\C(=O)NC(=S)N(c3ccc(F)cc3)C2=O)s1	3	1	20	38	2	nt	nt	nt
CN(C)c1ccc(/C=C/C=C/c2sc3ccccc3[n+]2C)cc1	0	-3	20	32	2	nt	nt	nt
C=C1C(=O)O[C@@H]2C[C@@H](C)[C@@H]3C=CC(=O)[C@@]3(C)[C@@H](OC(=O)CC(=O)O[C@H]3[C@@H]4C(=C)C(=O)O[C@@H]4C[C@@H](C)[C@@H]4C=CC(=O)[C@]43C)[C@H]12	51*	-9	92*	98*	83*	nt	nt	nt	APJ antag conf=115*;CXCR6 antag conf=100*
O=C(COc1ccc2ccccc2c1)N1CCN(Cc2c[nH]c3ccccc23)CC1	83*	-4	-25	6	-12	53*	1	8
CC12CCC(=O)C=C1CCC1C2CCC2(C)C1CCC2(O)CC#N (centres undefined)	-1	nt	-3	2	nt	nt	nt	nt
O=C(COc1ccc(Cl)cc1)N1CCN(Cc2ccccc2)CC1	91*	2	-6	5	15	66*	-1	-5
Cc1ccc(/C=C2\C(=O)NC(=S)N(c3ccccc3F)C2=O)s1	11	nt	40*	96*	nt	nt	nt	nt
